PubChem BioAssay
Inconclusive results are not listed. Active and inactive are the calls of the source.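 Rule for the calls, unless noted: active = RAM network inhibition above 8.4% in each of two replicates, 3 SD over the compound average; inconclusive = above 8.4% inhibition in only one replicate; inactive = 8.4% inhibition or less in each replicate.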

Assays:
[1] = OD615 S. cerevisiae growth inhibition, permissive medium, pilot counter-assay, permissive growth control for S. cerevisiae lifespan shortening project (AID 705;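 active = growth inhibition above 25% in both replicates, a cutoff set 3 SD above the mean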); settings: OD615, 24 h, at 10 µM, stronger effect = higher value
In short: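 System: engineered DeaD yeast; Medium: permissive raffinose/galactose medium; Compound dosing: 10 µM single dose, 0.25% DMSO; Incubation: 4 h cell pre-growth, 24 h exposure at 30 °C; Technique: OD at 615 nm; Evaluation: growth inhibition from lowered OD615 after 24 h.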

[2] = Restrictive medium S. cerevisiae growth inhibition, OD615, pilot screen of yeast lifespan reduction project, restrictive growth control (AID 706;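 active = growth inhibition above a set limit, 3 SD over mean compound inhibition, in both replicates, cut at about 43% in these data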;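 note: modified DeaD lifespan yeast strain shifted to restrictive glucose medium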); settings: OD615, 48 h, at 10 µM, stronger effect = higher value
In short: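 Material: modified S. cerevisiae; buffer or medium: CSMM-D glucose medium; doses: one concentration, 10 µM final, 0.25% DMSO; incubation: 48 h compound exposure at 30 °C; detection: optical density at 615 nm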

[3] = viability gain of MRP-1-high H69AR cells under doxorubicin, pilot screen, MRP-1 activator project, CellTiter-Glo, duplicate (AID 807;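 active = viability increase at or above a cutoff of the median across tested compounds plus 3 SD, cut at about 8.5% in these data, passing the limit was not always enough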;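 note: compound pretreatment 18-22 h then 72 h combined with doxorubicin; 0% = doxorubicin alone and 100% = vehicle without doxorubicin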); settings: H69AR viability with doxorubicin, CellTiter-Glo luminescence; at 10 µM; stronger effect = higher value
[4] = growth suppression of beta-catenin knockout HCT116, pilot screen, human colon tumor cells (AID 823;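 active = cell viability at or below a set limit in both duplicate runs, the limit being the all-compound median minus 4 SD, cut at about 23% in these data, passing the limit was not always enough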;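 note: 0% = wells killed by 20 µM Hyamine and 100% = untreated DMSO cell wells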); settings: CellTiter-Glo, 60 h, at 10 µM, stronger effect = lower value
[5] = growth suppression of PTEN-deleted HCT116, pilot screen, cell-based, HCT116 clonal line, CellTiter-Glo (AID 824;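 active = viability at or below 27.92% in each of two runs, the all-compound median minus 4 SD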;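 note: 0% = 20 µM Hyamine control and 100% = vehicle cell control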); settings: 60 h, at 10 µM, stronger effect = lower value
[6] = inhibitors of the yeast RAM network, pilot screen, dse1pr::URA3 reporter, 5-FOA selection (AID 869;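 active = inhibition over a set limit, the all-compound mean plus 3 SD, in both replicate runs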;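 note: 0% = DMSO wells with no growth and 100% = 10 µM 1-NA-PP1 with full growth; RAM network block rescues cells from 5-FOA so hits raise OD615 growth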); settings: S. cerevisiae dse1pr::URA3 5-FOA growth, OD615, 2 d; at 10 µM; stronger effect = higher value; strain carries analog-sensitive mutant Cbk1 kinase
[7] = RAM signaling pathway blockade in yeast – S. cerevisiae, Pdr1DBD-CYC8 efflux-inhibited sensitized strain, primary screen (AID 1298);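 note: 0% = DMSO untreated cells without growth and 100% = 10 µM 1-NA-PP1 full growth; higher means more yeast growth rescued from 5-FOA killing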; settings: S. cerevisiae cbk1-as DSE1-URA3 strain, 5-FOA growth OD615, 2 d; at 50 µM; stronger effect = higher value

CN(C)c1nc(N)nc(-c2cccnc2)n1
inactive: growth inhibition [1] -0.465% | growth inhibition [2] 3.66% | viability increase [3] 0.55% | viability [4] 102% | viability [5] 103% | inhibition [6] 1.14% | RAM network inhibition [7] 5.69%

Nc1nc(NC(=O)c2ccco2)nn1-c1ccccc1
inactive: growth inhibition [1] -11.7% | growth inhibition [2] 1.96% | viability increase [3] -2.61% | viability [4] 93.8% | viability [5] 98.6% | inhibition [6] -0.025% | RAM network inhibition [7] 5.17%

COc1ccc(N(CC(=O)Nc2nc3ccc(C)cc3s2)S(=O)(=O)c2c(C)nn(C)c2C)cc1
inactive: growth inhibition [1] -5.89% | growth inhibition [2] -16.3% | viability increase [3] -7.24% | viability [4] 64.9% | viability [5] 57.1% | inhibition [6] 1.33% | RAM network inhibition [7] 6.79%

C=CCN1C(=O)c2oc3ccccc3c(=O)c2C1c1ccc(O)c(OC)c1 (centres undefined)
inactive: growth inhibition [1] 3.61% | growth inhibition [2] 3.18% | viability increase [3] -2.61% | viability [4] 101% | viability [5] 95.4% | inhibition [6] 2.72% | RAM network inhibition [7] 5.67%

COCCOC(=O)C1=C(C)NC2=C(C(=O)CCC2)C1c1cc2c(cc1Br)OCO2 (centres undefined)
inactive: growth inhibition [1] -18.1% | growth inhibition [2] -17% | viability increase [3] -0.03% | viability [4] 92.4% | viability [5] 102% | inhibition [6] 1.16% | RAM network inhibition [7] 5.69%

CCC1CCCCN1Cc1ccc(OC)c(OC)c1 (centres undefined)
inactive: growth inhibition [1] -7.04% | growth inhibition [2] -8.04% | viability increase [3] -2.09% | viability [4] 87.8% | viability [5] 96.9% | inhibition [6] 2.01% | RAM network inhibition [7] -1.61%

Cc1ccnc(SCCn2c(N3CCC(C)CC3)nc3c2c(=O)[nH]c(=O)n3C)n1
inactive: growth inhibition [1] -10.1% | growth inhibition [2] -6.83% | viability increase [3] -2.18% | viability [4] 106% | viability [5] 100% | inhibition [6] 0.24% | RAM network inhibition [7] -1.36%

O=C(C1CC1)N1CCc2cc(Br)cc(S(=O)(=O)N3CCN(c4ccccn4)CC3)c21
inactive: growth inhibition [1] -13.2% | growth inhibition [2] -14.6% | viability increase [3] -2.17% | viability [4] 91% | viability [5] 91.5% | inhibition [6] 1.29% | RAM network inhibition [7] 5.52%

CC1=C(C(N)=O)C(c2cccc(O)c2)n2nc(CCCO)nc2N1 (centres undefined)
inactive: growth inhibition [1] -9.85% | growth inhibition [2] -1.35% | viability increase [3] -1.07% | viability [4] 101% | viability [5] 104% | inhibition [6] 2.02% | RAM network inhibition [7] 2.87%

COc1cccc2sc(Nc3nnc(-c4ccccc4Cl)o3)nc12
active: viability [4] 15.4% | viability [5] 18.8%
inactive: growth inhibition [1] -29.8% | growth inhibition [2] -13.7% | viability increase [3] -4.31% | inhibition [6] 1.1% | RAM network inhibition [7] 1.26%

CCOC(=O)c1[nH]c(C)c(C(=O)OCC)c1C
inactive: growth inhibition [1] -9.48% | growth inhibition [2] 1.48% | viability increase [3] 2.18% | viability [4] 105% | viability [5] 97.5% | inhibition [6] 3.55% | RAM network inhibition [7] 4.06%

COCCNC(=O)Cn1ncc2ccsc2c1=O
inactive: growth inhibition [1] -1.34% | growth inhibition [2] 5.16% | viability increase [3] 0.35% | viability [4] 107% | viability [5] 100% | inhibition [6] 2.33% | RAM network inhibition [7] 4.98%

CCCc1cc(C(=O)Nc2sc(C(C)=O)c(C)c2C(=O)OCC)no1
inactive: growth inhibition [1] -18.8% | growth inhibition [2] -30.5% | viability increase [3] -4.9% | viability [4] 86.2% | viability [5] 78.4% | inhibition [6] 1.46% | RAM network inhibition [7] 3.25%

Cc1nnc(SCCn2c(N3CCCC(C)C3)nc3c2c(=O)n(C)c(=O)n3C)s1 (centres undefined)
inactive: growth inhibition [1] -11.4% | growth inhibition [2] -13.6% | viability increase [3] -3.23% | viability [4] 94.2% | viability [5] 97.2% | inhibition [6] 2.31% | RAM network inhibition [7] 1.84%

O=C(Nc1nnc(-c2ccccc2)s1)c1ccc(Cl)c(S(=O)(=O)N2CCOCC2)c1
inactive: growth inhibition [1] -16.8% | growth inhibition [2] -5.79% | viability increase [3] -1.65% | viability [4] 100% | viability [5] 96.2% | inhibition [6] 2.61% | RAM network inhibition [7] 1.72%

Cc1cccn2c(=O)c3cc(C(=O)NCCN4CCOCC4)c(=N)n(CCc4ccccc4)c3nc12
active: viability [4] 5.75% | viability [5] 12.8%
inactive: growth inhibition [1] -0.895% | growth inhibition [2] -4.73% | viability increase [3] -5.8% | inhibition [6] 1.02% | RAM network inhibition [7] 2.73%

O=C(O)CCC(=O)Nc1ccc(-c2nnc(-c3ccco3)o2)cc1
inactive: growth inhibition [1] -12.8% | growth inhibition [2] -4.63% | viability increase [3] -0.63% | viability [4] 102% | viability [5] 99.8% | inhibition [6] 1.61% | RAM network inhibition [7] 2.14%

COC(=O)Cn1cnc2c(nnn2-c2cccc(Cl)c2)c1=O
inactive: growth inhibition [1] -0.625% | growth inhibition [2] 0.135% | viability increase [3] 1.53% | viability [4] 108% | viability [5] 99.4% | inhibition [6] 1.28% | RAM network inhibition [7] -1.59%

CCN1CCN(CC(O)COc2ccc(C(C)=O)cc2)CC1 (centres undefined)
inactive: growth inhibition [1] -5.8% | growth inhibition [2] -1.04% | viability increase [3] 0.34% | viability [4] 98.8% | viability [5] 100% | inhibition [6] 0.405% | RAM network inhibition [7] 0.31%

O=C(Nc1ccc(F)cc1)C1CCC(N2C(=O)c3ccccc3C2=O)CC1 (centres undefined)
inactive: growth inhibition [1] -11.6% | growth inhibition [2] -20.7% | viability increase [3] -7.05% | viability [4] 86.3% | viability [5] 96.1% | inhibition [6] 1.48% | RAM network inhibition [7] 12.4%

COc1cc(Cl)c(S(=O)(=O)n2cnc(C)c2)cc1Cl
inactive: growth inhibition [1] 2.76% | growth inhibition [2] 0.12% | viability increase [3] 0.28% | viability [4] 101% | viability [5] 104% | inhibition [6] 1.33% | RAM network inhibition [7] 2.3%

CCCC(=O)c1ccc(N2CCCCCC2)c(F)c1
inactive: growth inhibition [1] -13.2% | growth inhibition [2] -2.93% | viability increase [3] 3.64% | viability [4] 85.9% | viability [5] 87.3% | inhibition [6] 1.73% | RAM network inhibition [7] 1.5%

Oc1c(C(c2cccs2)N2CCOCC2)sc2ncnn12 (centres undefined)
inactive: growth inhibition [1] 11.1% | growth inhibition [2] -3.88% | viability increase [3] 0.31% | viability [4] 105% | viability [5] 101% | inhibition [6] 0.895% | RAM network inhibition [7] 5.2%

CC(=O)c1sc(NC(=O)c2ccccc2F)nc1C
inactive: growth inhibition [1] -10.4% | growth inhibition [2] -3.2% | viability increase [3] -0.32% | viability [4] 79% | viability [5] 75.2% | inhibition [6] 0.31% | RAM network inhibition [7] 0.74%

COc1ccc(S(=O)(=O)N2CCN(C)CC2)cc1C
inactive: growth inhibition [1] -15.1% | growth inhibition [2] -4% | viability increase [3] 1.37% | viability [4] 88.4% | viability [5] 92.1% | inhibition [6] 3.29% | RAM network inhibition [7] 3.02%

CSCCC(NC(=O)c1c(C)oc2c1CCCC2)C(=O)O (centres undefined)
inactive: growth inhibition [1] -2.84% | growth inhibition [2] -12.1% | viability increase [3] -0.78% | viability [4] 98.5% | viability [5] 95.9% | inhibition [6] 1.46% | RAM network inhibition [7] 0.21%

COc1cc(C2C(C(=O)Nc3ccc(F)cc3)=C(C)Nc3nc(CCCO)nn32)cc(OC)c1OC (centres undefined)
inactive: growth inhibition [1] -2.56% | growth inhibition [2] -11.4% | viability increase [3] -1.09% | viability [4] 105% | viability [5] 92.7% | inhibition [6] 2.58% | RAM network inhibition [7] 1.42%
